Measurements published in ChEMBL document CHEMBL1250434, “A novel achiral seco-cyclopropylpyrido[e]indolone (CPyI) analog of CC-1065 and the duocarmycins: synthesis, DNA interactions, in vivo anticancer and anti-parasitic evaluation” (Bioorg Med Chem, 2010).

Columns and labels:
[1] = tested on: L1210; test: Cytotoxicity against mouse L1210 cells after 3 days by MTT assay; assay type: functional, cell-based; conditions: L1210, 72 h
In short: (§1)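 Murine tumour cells under continuous drug exposure for 3 days. Growth inhibition measured by MTT assay. IC50 is the concentration inhibiting growth by 50%.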

[2] = tested on: Nucleic Acid; test: Binding affinity to pUC18 DNA assessed as DNA alkylating activity after 5 hrs by thermal cleavage assay; assay type: nucleic-acid assay; conditions: Escherichia coli
In short: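 PCR probe from the 749–956 region of pUC18. DNA precipitated and lyophilised, then heated at 90 °C for 30 min in sodium citrate buffer (pH 7.2) to cleave at alkylated adenines. Fragments resolved by electrophoresis.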

[3] = Cytotoxicity against mouse B16F0 cells after 3 days by MTT assay; assay type: functional, cell-based; conditions: B16F0, 72 h; in short: as §1
[4] = tested on: Leishmania donovani; test: Antimicrobial activity against promastigotes of Leishmania donovani assessed as inhibition of cell proliferation after 72 hrs by alamar blue assay; assay type: functional, organism-based
In short: (§2)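 Promastigotes at 5 × 10^4 cells/well in DME-L medium with 10% heat-inactivated FBS, hemin, xanthine and penicillin-streptomycin. Exposed to 0.03 nM to 64 µM compound for 72 h at 26 °C. Alamar blue added, incubated 15 h, dye reduction read by fluorescence ex 530/em 590 nm.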

[5] = tested on: Trypanosoma brucei; test: Antimicrobial activity against procyclic form of Trypanosoma brucei 427 assessed as inhibition of cell proliferation after 72 hrs by alamar blue assay; assay type: functional, organism-based; conditions: Trypanosoma brucei, 427, 72 h
In short: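 T. brucei 427 procyclic forms grown in SDM 79 medium with 0.03 nM to 64 µM compound for 72 h at 26 °C. Proliferation read by Alamar blue reduction after a further 15 h, fluorescence ex 530/em 590 nm.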

[6] = tested on: Plasmodium falciparum; test: Antimicrobial activity against Plasmodium falciparum infected in human erythrocytes assessed as growth inhibition; assay type: functional, organism-based
In short: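 P. falciparum grown in human erythrocytes at 3–5% hematocrit in complete medium. In vitro growth assay at six concentrations, in triplicate, in three independent experiments.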

[7] = tested on: Leishmania mexicana; test: Antimicrobial activity against promastigotes of Leishmania mexicana assessed as inhibition of cell proliferation after 72 hrs by alamar blue assay; assay type: functional, organism-based; in short: as §2

| Compound | IC50 [1] [nM] | Activity [2] | IC50 [3] [nM] | IC50 [4] [nM] | IC50 [5] [nM] | IC50 [6] [nM] | IC50 [7] [nM] |
| --- | --- | --- | --- | --- | --- | --- | --- |
| COc1c(O)c2c(c3cc(C(=O)N4CCc5c4c(O)c(OC)c4[nH]c(C(=O)N6C[C@H]7C[C@@]78C6=CC(=O)c6[nH]cc(C)c68)cc54)[nH]c13)CCN2C(N)=O [(+)-CC-1065] | 0.03 | – | – | – | – | – | – |
| COc1cc2cc(C(=O)Nc3cc(N)c4ccccc4c3CCCl)[nH]c2c(OC)c1OC [CENTANAMYCIN] | 55 | Dose-dependent effect | 27 | 13 | 1.9 | 1.8 | 1020 |
